Results published in ChEMBL document CHEMBL5154815, “A Series of Substituted Bis-Aminotriazines Are Activators of the Natriuretic Peptide Receptor C” (J Med Chem, 2022).
Active and inactive are the calls of the source. No cut-off for these calls is given here. Where a SMILES comes first, the peptide text is derived from it.

Key:
[1] = biological target: T1, Atrial natriuretic peptide receptor 3 (Homo sapiens, UniProt P17342); experiment: Binding affinity to CM5 sensor chip immobilized human NPR-C (27 to 541 residues) assessed as dissociation constant by surface plasmon resonance analysis
T1 sequence (P17342 whole entry): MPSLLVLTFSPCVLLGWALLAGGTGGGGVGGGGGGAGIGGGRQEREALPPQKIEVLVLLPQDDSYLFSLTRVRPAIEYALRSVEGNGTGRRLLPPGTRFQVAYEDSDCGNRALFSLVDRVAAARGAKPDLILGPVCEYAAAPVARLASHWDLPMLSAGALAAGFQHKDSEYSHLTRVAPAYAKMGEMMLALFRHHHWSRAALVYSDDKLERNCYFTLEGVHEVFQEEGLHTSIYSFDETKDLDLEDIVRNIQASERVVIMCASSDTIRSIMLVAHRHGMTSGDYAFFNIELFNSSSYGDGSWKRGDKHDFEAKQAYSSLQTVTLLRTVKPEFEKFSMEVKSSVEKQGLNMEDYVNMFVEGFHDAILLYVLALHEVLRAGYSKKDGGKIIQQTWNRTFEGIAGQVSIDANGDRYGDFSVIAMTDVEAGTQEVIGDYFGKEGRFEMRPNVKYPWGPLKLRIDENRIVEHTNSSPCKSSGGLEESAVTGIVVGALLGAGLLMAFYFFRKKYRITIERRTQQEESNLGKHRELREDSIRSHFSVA

[2] = biological target: T2, Atrial natriuretic peptide receptor 3 (Homo sapiens) (UniProt P17342); experiment: Binding affinity to CM5 sensor chip immobilized human NPR-C (27 to 541 residues) assessed as maximum response by surface plasmon resonance analysis relative to control
T2 sequence (whole entry): T1 sequence (P17342 whole entry)
Summary of the method: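 SPR on CM5-immobilized NPR-C (27–541) in PBS-P with 1% DMSO, double-referenced. Observed Rmax was expressed as a percentage of theoretical Rmax. Theoretical Rmax was calculated from immobilized protein response, analyte and ligand molecular weights, and binding stoichiometry.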

[3] = biological target: T2, Atrial natriuretic peptide receptor 3 (Homo sapiens); experiment: Agonist activity at NPRC in human HeLa cells assessed as decrease in forskolin-induced cAMP level at 100 nM; assay type: cell-based; conditions: filed as agonist
[4] = biological target: T1, Atrial natriuretic peptide receptor 3; experiment: Displacement of Flu-P19 probe from human NPR-C (27 to 541 residues) by fluorescence polarization analysis
Summary of the method: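 Competition fluorescence polarization used NPR-C extracellular domain protein (20 nM final) and Flu-P19 probe (150 pM final) in PBS-P with 1% DMSO. Ligand ranged 600–0.274 μM, and samples were assembled on ice. Read-out was at ex 485/em 520 nm, normalized to buffer+probe and protein+probe controls and blanked with buffer alone. EC50 came from curve fitting.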

[5] = biological target: T3, Atrial natriuretic peptide receptor 3 (Rattus norvegicus, UniProt P41740); experiment: Agonist activity at NPRC in rat aorta assessed as vasorelaxation by Organ bath assay; assay type: tissue-based
T3 sequence (P41740 whole entry): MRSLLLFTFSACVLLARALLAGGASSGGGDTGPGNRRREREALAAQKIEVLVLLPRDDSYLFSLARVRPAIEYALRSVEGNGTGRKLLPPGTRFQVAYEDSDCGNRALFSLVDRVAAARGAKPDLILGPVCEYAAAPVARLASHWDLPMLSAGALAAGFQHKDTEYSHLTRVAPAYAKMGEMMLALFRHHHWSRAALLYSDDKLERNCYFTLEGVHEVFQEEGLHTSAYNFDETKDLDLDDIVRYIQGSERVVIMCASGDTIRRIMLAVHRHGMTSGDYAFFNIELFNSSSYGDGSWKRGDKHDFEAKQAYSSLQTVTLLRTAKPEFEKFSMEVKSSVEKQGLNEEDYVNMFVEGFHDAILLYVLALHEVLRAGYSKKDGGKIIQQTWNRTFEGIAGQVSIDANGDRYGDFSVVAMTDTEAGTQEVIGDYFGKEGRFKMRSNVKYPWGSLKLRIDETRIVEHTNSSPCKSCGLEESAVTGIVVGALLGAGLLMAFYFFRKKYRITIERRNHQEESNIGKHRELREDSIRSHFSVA

[6] = biological target: T2, Atrial natriuretic peptide receptor 3 (Homo sapiens); experiment: Agonist activity at NPRC in human Hela cells assessed as decrease in forskolin-induced cAMP level at 100 uM relative to control; assay type: cell-based; design: scale not given: the % may be the effect or the level left
[7] = biological target: T3, Atrial natriuretic peptide receptor 3; experiment: Agonist activity at NPRC in rat small mesenteric arteries assessed as vasorelaxation by Organ bath assay; assay type: tissue-based, Artery
[8] = Stability of compound in pooled human plasma assessed as half life measured upto 120 mins by LC/MS/MS analysis; conditions: 2 h
[9] = biological target: T4, Atrial natriuretic peptide receptor 3 (Mus musculus, UniProt P70180); experiment: Agonist activity at NPRC in knock out mouse mesenteric arteries assessed as vasorelaxation by Organ bath assay; assay type: tissue-based, Artery
T4 sequence (P70180 whole entry): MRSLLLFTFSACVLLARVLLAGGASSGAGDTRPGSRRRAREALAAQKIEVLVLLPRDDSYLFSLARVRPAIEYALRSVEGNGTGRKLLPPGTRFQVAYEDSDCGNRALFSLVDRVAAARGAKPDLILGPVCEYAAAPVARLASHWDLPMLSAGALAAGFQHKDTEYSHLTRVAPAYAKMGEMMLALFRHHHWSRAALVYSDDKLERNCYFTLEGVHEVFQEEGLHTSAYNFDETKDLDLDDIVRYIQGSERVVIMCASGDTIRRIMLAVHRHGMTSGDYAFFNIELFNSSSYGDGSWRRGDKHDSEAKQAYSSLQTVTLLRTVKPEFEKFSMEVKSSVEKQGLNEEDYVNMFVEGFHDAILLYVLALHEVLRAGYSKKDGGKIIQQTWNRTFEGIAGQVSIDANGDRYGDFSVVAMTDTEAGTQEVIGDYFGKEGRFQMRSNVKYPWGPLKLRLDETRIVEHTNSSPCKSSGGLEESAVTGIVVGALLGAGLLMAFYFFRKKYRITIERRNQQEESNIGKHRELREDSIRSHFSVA

[10] = biological target: T3, Atrial natriuretic peptide receptor 3; experiment: Agonist activity at NPRC in rat small mesenteric arteries assessed as vasorelaxation preincubated with M372049 for 15 mins followed by compound treatment by Organ bath assay; assay type: tissue-based, Artery
[11] = biological target: Cytochrome P450 2C9 (Homo sapiens, UniProt P11712); experiment: Inhibition of CYP2C9 in human liver microsomes using diclofenac as substrate preincubated for 10 mins followed by NADPH addition and measured after 10 mins by LC/MS/MS analysis
Chain of Cytochrome P450 2C9 (P11712 whole entry): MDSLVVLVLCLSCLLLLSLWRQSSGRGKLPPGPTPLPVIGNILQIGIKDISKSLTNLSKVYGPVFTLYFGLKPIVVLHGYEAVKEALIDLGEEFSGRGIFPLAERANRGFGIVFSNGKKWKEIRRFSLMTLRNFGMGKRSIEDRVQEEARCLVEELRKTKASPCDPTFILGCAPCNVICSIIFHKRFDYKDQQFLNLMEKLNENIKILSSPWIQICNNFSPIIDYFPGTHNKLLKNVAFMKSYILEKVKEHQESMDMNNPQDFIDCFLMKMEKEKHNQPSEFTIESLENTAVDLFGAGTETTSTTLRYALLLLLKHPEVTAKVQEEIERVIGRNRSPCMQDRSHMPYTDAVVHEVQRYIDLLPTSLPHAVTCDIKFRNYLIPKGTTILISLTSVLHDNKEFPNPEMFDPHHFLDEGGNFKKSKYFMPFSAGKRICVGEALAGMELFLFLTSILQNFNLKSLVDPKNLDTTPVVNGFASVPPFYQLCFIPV

[12] = rat, hepatocytes, 20 min, 1 µM
[13] = biological target: T4, Atrial natriuretic peptide receptor 3; experiment: Agonist activity at NPRC in wild type mouse mesenteric arteries assessed as vasorelaxation by Organ bath assay; assay type: tissue-based, Artery
[14] = Stability in Sprague-Dawley rat hepatocytes assessed as clearance per […] at 1 uM after 20 mins by LC-MS/MS analysis; assay type: ADME, cell-based, Hepatocyte
[15] = Solubility of compound in PBS at 10 mM after 3 hrs by UV analysis; conditions: buffer, 10000 µM
[16] = Protein binding in human plasma by equilibrium dialysis assay
[17] = biological target: Cytochrome P450 2C19 (Homo sapiens, UniProt P33261); experiment: Inhibition of CYP2C19 in human liver microsomes using S-mephenytoin as substrate preincubated for 10 mins followed by NADPH addition and measured after 20 mins by LC/MS/MS analysis
Chain of Cytochrome P450 2C19 (P33261 whole entry): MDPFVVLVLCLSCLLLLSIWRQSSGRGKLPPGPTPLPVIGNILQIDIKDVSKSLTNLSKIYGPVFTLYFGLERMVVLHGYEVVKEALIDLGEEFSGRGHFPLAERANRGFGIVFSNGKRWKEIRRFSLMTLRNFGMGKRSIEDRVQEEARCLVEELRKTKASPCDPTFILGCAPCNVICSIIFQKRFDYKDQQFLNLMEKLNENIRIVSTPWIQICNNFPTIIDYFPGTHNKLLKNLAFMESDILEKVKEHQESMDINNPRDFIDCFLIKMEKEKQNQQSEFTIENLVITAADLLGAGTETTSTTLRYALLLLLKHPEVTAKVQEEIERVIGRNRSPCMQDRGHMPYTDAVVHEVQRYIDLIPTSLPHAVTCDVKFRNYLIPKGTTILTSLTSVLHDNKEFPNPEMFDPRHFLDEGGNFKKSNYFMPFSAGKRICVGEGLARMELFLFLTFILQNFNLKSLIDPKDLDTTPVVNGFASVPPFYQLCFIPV

For CC(=O)Nc1ccc(Nc2ncnc(NCC(=O)OC(C)(C)C)n2)cc1, the Kd [1] was 832 µM.

Work on CC(=O)Nc1ccc(Nc2ncnc(NC(C)(C)C(=O)OC(C)(C)C)n2)cc1 yielded an Rmax [2] of under 20%.

With CC(=O)Nc1ccc(Nc2ncnc(N[C@@H](Cc3ccc(O)cc3)C(=O)OC(C)(C)C)n2)cc1 the Rmax [2] was under 20%.

Compound CC(=O)Nc1ccc(Nc2nc(Cl)nc(N[C@@H](CC(C)C)C(=O)OC(C)(C)C)n2)cc1 has a Kd [1] of 36.9 µM.

In the case of CC[C@H](C)[C@H](NC(=O)[C@H](CCCNC(=N)N)NC(=O)[C@H](CC(=O)O)NC(=O)[C@H](CCSC)NC(=O)[C@H](CCCNC(=N)N)NC(=O)CNC(=O)CNC(=O)[C@H](Cc1ccccc1)NC(=O)[C@H](CS)NC(=O)[C@H](CO)NC(=O)[C@H](CO)NC(=O)[C@@H](N)CCCNC(=N)N)C(=O)NCC(=O)N[C@@H](C)C(=O)N[C@@H](CS)C(=O)N[C@@H](CC(N)=O)C(=O)O (H-RSSCFGGRMDRIGACN-OH), the Activity [3] is reported as “Active”.

Work on CC(=O)Nc1ccc(Nc2ncnc(N[C@H](C(=O)OC(C)(C)C)C(C)C)n2)cc1 yielded a Kd [1] of 79 µM.

CC(=O)Nc1ccc(Nc2ncnc(N[C@@H](Cc3ccccc3)C(=O)O)n2)cc1 showed an EC50 [4] of 60 µM.

With CC(=O)Nc1ccc(Nc2ncnc(N[C@H](C(=O)OC(C)(C)C)C3CCCCC3)n2)cc1 the EC50 [4] was 327 µM, the Kd [1] was 28 µM and the EC50 [5] was 6.24 µM.

CC(=O)Nc1ccc(Nc2ncnc(N[C@@H](CC(C)C)C(=O)OC(C)(C)C)n2)cc1 showed a Kd [1] of 30.8 µM and an Activity [6] of 20.6%.

Work on CC(=O)Nc1ccc(Nc2ncnc(N[C@@H](C)C(=O)OC(C)(C)C)n2)cc1 yielded an EC50 [7] of 3.45 µM, an Rmax [2] of under 20% and an EC50 [5] of 78.1 µM.

In the case of CC(=O)Nc1ccc(Nc2ncnc(N[C@@H](Cc3ccc(F)cc3)C(=O)OC(C)(C)C)n2)cc1, the Kd [1] is reported as 23.7 µM and the EC50 [5] is reported as 4.43 µM.

For CC(=O)Nc1ccc(Nc2ncnc(N[C@@H](CC(C)C)C(=O)OC(C)C)n2)cc1, the Kd [1] was 84.4 µM.

Compound COC(=O)[C@H](CC(C)C)Nc1nc(Cl)nc(N[C@H]2CC[C@H](Nc3nc(Cl)nc(N[C@@H](CC(C)C)C(=O)OC)n3)CC2)n1 has a t1/2 [8] of over 1 h, an EC50 [7] of 0.97 µM and a Kd [1] of 95.7 µM. It also gave an EC50 [9] of 2.64 µM, an EC50 [10] of 0.47 µM and an IC50 [11] of 4.96 µM. It also gave a t1/2 [12] of over 3.613 h, an EC50 [13] of 1.16 µM and an Activity [6] of 31.4%. The CLH [14] was under 0.64 µL/min, the EC50 [5] was 1.43 µM and the solubility [15] was over 122.52 mg/mL. The PPB [16] was 99.5% and the IC50 [17] was 37.8 µM.

CC(=O)Nc1ccc(Nc2ncnc(N[C@@H](CC(C)C)C(=O)OC3CCCC3)n2)cc1 gave a Kd [1] of 25 µM.

In the case of CC(=O)Nc1ccc(Nc2ncnc(N[C@H](CC(C)C)C(=O)OC(C)(C)C)n2)cc1, the Rmax [2] is reported as under 20%.

In the case of CC(=O)Nc1ccc(Nc2ncnc(N[C@H](C(=O)OC(C)(C)C)C(C)(C)C)n2)cc1, the Kd [1] is reported as 201 µM.

With CC(=O)Nc1ccc(Nc2ncnc(N[C@@H](CCc3ccccc3)C(=O)OC(C)(C)C)n2)cc1 the Kd [1] was 23.8 µM and the EC50 [5] was 3.76 µM.

For CC(C)C[C@H](Nc1nc(Cl)nc(Nc2ccc(NS(=O)(=O)c3ccccc3)cc2)n1)C(=O)OC(C)(C)C, the Kd [1] was 99 µM.

CCCCS(=O)(=O)Nc1ccc(Nc2nc(Cl)nc(N[C@@H](CC(C)C)C(=O)OC(C)(C)C)n2)cc1 gave a Kd [1] of 25.7 µM.

Work on CC(=O)Nc1ccc(Nc2ncnc(N[C@@H](Cc3ccccc3)C(=O)OC(C)(C)C)n2)cc1 yielded an EC50 [4] of 32 µM, a Kd [1] of 31.3 µM and an Activity [6] of 9.16%.

Compound CCCCS(=O)(=O)Nc1ccc(Nc2ncnc(N[C@@H](CC(C)C)C(=O)OC(C)(C)C)n2)cc1 has a Kd [1] of 45.1 µM.

In the case of CC(=O)Nc1ccc(Nc2ncnc(N[C@H](COC(C)(C)C)CC(C)C)n2)cc1, the Kd [1] is reported as 42.2 µM.
